A short description of the data set: Toxicity liver stage against HepG2, at 10uM. The data set is classed as cell-based. Also on record: test concentration 10 uM, cell line HepG2-A16-CD81EGFP. The following applies: human, HepG2-A16-CD81EGFP cells; read-out: INHIBITION
The procedure, abridged:
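Uninfected HepG2-A16-CD81EGFP cells, 3 × 10^3 per well, 1536-well, plated on prespotted compound at 10 μM final, parasite-free screening media added to match infected plates; puromycin 10 μM positive, DMSO 0.5% negative; run in parallel with 48 h PbLuc assay at 37 °C, 5% CO2; viability by CellTiter-Glo luminescence, normalized to controls.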
On to `Cc1cc2ncn(C(=O)N3CCOCC3)c2cc1C`, for which the cytotoxicity at 10 µM is -1.45%. `CC1CCc2[nH]c(=O)c(C(=O)N3CCc4ccccc4C3)cc2C1` (stereo unspecified): the cytotoxicity at 10 µM was -6.77%. Next, `CCN(c1ccsc1C(=O)N1CCCCC1)S(=O)(=O)c1ccccc1`: 9.78%; `CCC(C)NC(=O)c1nnn(-c2ccc(Br)cc2)n1` (stereo unspecified): 5.81%. The figure for `O=C(O)CC(CC(=O)N(Cc1ccsc1)C1CC1)c1cccs1` (stereo unspecified) is 7.8%; for `O=C(c1ccccn1)N1CCC(Oc2cccnc2)CC1` it is -3.59%; for `Cc1nsc(C(=O)NCCc2ccc(F)cc2)n1` it is -6.92%. With `O=C(c1ccsc1)N1C[C@@H]2CCN(C(=O)c3cccc(F)c3)[C@@H]2C1`, the cytotoxicity at 10 µM was 1.47%. The figure for `Cc1cnc(N2CC(C(=O)N3CCOCC3)C3(CCOCC3)C2)nc1` (stereo unspecified) is 4.47%; for `CN1CCN([C@@H]2CN(C(=O)c3ccsc3)[C@@H]3CCCO[C@H]23)CC1` it is 6.74%. The figure for `O=C(Nc1cnn(Cc2ccc(F)cc2Cl)c1)C1CC1` is -4.83%; for `Cc1nc2[nH]cnc(Nc3cnn(C)c3)c-2n1` it is 5.59%; for `Cn1ncc(C(=O)N2CCN(S(C)(=O)=O)CC2)c1Cl` it is 7.58%. Next, `CN1CCN(C(=O)CCn2nnc3ccccc32)CC(C(N)=O)C1` (stereo unspecified): 2.24%; `O=C(NCCO)c1sc2ncccc2c1C1CN(C2CCCC2)CCO1` (stereo unspecified): 10.8%. In the case of `Cc1cc(C)nc(C2CCN(C3CCOCC3)C2)n1` (stereo unspecified), the cytotoxicity at 10 µM turned out to be 0.469%. The figure for `Cc1ccccc1OC1CCN(S(=O)(=O)c2c(C)n[nH]c2C)CC1` is 0.0656%.

Take `Cc1nc2c(c(Nc3ccccn3)n1)CN(S(C)(=O)=O)CC2`: the cytotoxicity at 10 µM worked out at 11.1%. Consider `CN1CCOC(c2cncc(CCC(=O)N(C)C)n2)C1` (stereo unspecified), for which the cytotoxicity at 10 µM was 0.55%. Next, `CC(=O)N1CCCC(Cc2cnc(-c3c(C)nn(C)c3C)cn2)C1` (stereo unspecified): -1.37%; `Cc1cc(C(=O)NCCc2c(C)nn(C)c2C)nc(N2CCCCC2)n1`: -16%. Next, `Cc1nc(CCC(N)=O)cc(C2CCNCC2)n1`: -15.1%; `O=C(N[C@@H]1CN(Cc2cccc3[nH]ccc23)C[C@H]1O)c1cscn1`: -2.86%. Next, `Brc1csc(-c2noc(C3COCCO3)n2)c1` (stereo unspecified): -1.92%; `Cc1cccc(NCC(=O)NC2(C#N)CCCC2)c1C(=O)N1CCCC1`: -0.69%. `CCC(C)(C)C1CCCN1C(=O)c1coc(S(=O)(=O)NC)c1` (stereo unspecified): the cytotoxicity at 10 µM was -13.5%. As to `Cc1ccc(C(C)NC(=O)Cc2c(C)nc3cc(=O)[nH]n3c2C)s1` (stereo unspecified), the cytotoxicity at 10 µM was -0.159%. Next, `CN(C)CCN(Cc1ccc(Cl)cc1)C(=O)c1ccn(C)c(=O)c1`: -5.22%. On to `O=C(Cc1ccon1)N(CCC(F)(F)F)C1CCCC1`, for which the cytotoxicity at 10 µM is -9.36%.

As to `Cc1ccc(S(N)(=O)=O)cc1C(=O)NC1CCN(C2CC2)CC1`, the cytotoxicity at 10 µM was found to be 13.3%. The figure for `COCCN(c1cc(C)nc2nc(C(F)(F)F)nn12)C1CCCC1` is -0.0692%; for `Cc1cc(C)n(C2CN(Cc3nc4cc(Cl)ccc4n3C)C2)n1` it is -2.35%; for `Cn1c(CN2CCCC(N3CCCCCC3)C2)cc(=O)n(C)c1=O` (stereo unspecified) it is -1.85%. Next, `CC(C)CN(C)S(=O)(=O)c1ccc(Cl)cc1C#N`: -47.2%; `O=C(NC1CCCOc2cc(Cl)ccc21)c1ccc(=O)[nH]n1` (stereo unspecified): 1.5%; `Cn1c(SCc2noc(C(C)(C)C)n2)nnc1C1CCS(=O)(=O)C1` (stereo unspecified): 8.32%. For `COCCCC(=O)Nc1[nH]nc(-c2ccncc2)c1C`, the cytotoxicity at 10 µM was -0.158%. The figure for `Cc1ccsc1C(Cc1ccccc1)NC(=O)CSCC(N)=O` (stereo unspecified) is 8.13%. Next, `CCn1cc(S(=O)(=O)NCC(OC)c2cccc(Cl)c2)cn1` (stereo unspecified): 10.1%. Next, `COCc1nc2cc(NCc3ncc[nH]3)ccc2o1`: -4.52%. `Cc1cccc(NC(=O)[C@@H]2CCCN2Cc2nc(C)c(C)o2)n1`: the cytotoxicity at 10 µM was -4.34%. In the case of `COC(=O)NCC(=O)N1CCc2cc(Cl)cc(Cl)c2C1`, the cytotoxicity at 10 µM is 0.598%.

As for `O=C(NCC1(CO)CC1)NC(c1nccs1)C1CC1` (stereo unspecified), the cytotoxicity at 10 µM was determined as 1.23%. As to `c1ccc(-c2nnc(CNCC3CCCN3c3cccnn3)o2)cc1` (stereo unspecified), the cytotoxicity at 10 µM was -10.5%.

In the case of `CCOc1ncccc1NC(=O)c1cccs1`, the cytotoxicity at 10 µM came out at 0.932%. Next, `COc1ccc(F)cc1C[S+]([O-])CC(=O)NCC(C)C` (stereo unspecified): -5.95%. Next, `CNC(=O)c1cccc(CCNc2ccc(C#N)cn2)c1`: -3.67%. The figure for `COc1ccc(F)cc1C[S+]([O-])CC(=O)NCc1ccccc1` (stereo unspecified) is -8.97%; for `Cc1cc(C)cc(NC(=O)CC2CN(Cc3ccccc3)CCO2)c1` (stereo unspecified) it is -8.46%.

For `O=C(Nc1ccccc1-c1cccs1)N1CCN(CC(F)F)CC1`, the cytotoxicity at 10 µM was -2.11%. Next, `CCn1c(C)cc(C(=O)NCc2cccc(S(=O)(=O)NC)c2)c1C`: -6.43%. Next, `CNC(=O)CN(C(=O)c1cc(C(C)C)no1)c1cccc(F)c1`: 9.77%; `COc1c(C)cnc(CN(C)C(=O)Nc2ccc3c(c2)CCO3)c1C`: -0.921%. Next, `Cc1ccc(NC(=O)c2ncc(C(N)=O)cc2Cl)cc1F`: -3.53%; `Cn1c(SCC(=O)NC(C)(C#N)C2CC2)nc2ccccc21` (stereo unspecified): -2.15%. For `Cc1cnn(CCCNC2Cc3ccccc3C2)c1`, the cytotoxicity at 10 µM was 3.34%. Next, `COc1ccccc1C1(CNc2ncc(S(N)(=O)=O)s2)CC1`: -3.6%. `Cc1cc(C)c(CNC(=O)NCc2nnc3n2CCCC3)c(=O)[nH]1`: the cytotoxicity at 10 µM was -5.34%.

As for `CCc1noc(CN(C)C(=O)COc2cc(Cl)cc(Cl)c2)n1`, the cytotoxicity at 10 µM is -0.966%. Next, `O=C(CCn1c(=O)oc2ccccc21)NCC(O)c1ccccc1` (stereo unspecified): -15.6%; `O=S(=O)(Cc1ccc(F)c(Cl)c1)NC(CO)c1ccco1` (stereo unspecified): -3.49%. In the case of `Cc1nn(C)c(C)c1CCC(=O)Nc1cn(C)c(=O)n(C)c1=O`, the cytotoxicity at 10 µM came out at 20.6%.

`Cc1noc(C)c1C(=O)N1C[C@@H]2C[C@@H](c3ccncn3)O[C@@H]2C1`: the cytotoxicity at 10 µM is -70%. The figure for `CN(Cc1cccnc1)c1nc(-c2ccccn2)nc2c1CCNCC2` is 3.64%.

For the molecule `COCCn1ccnc1C1CCN(c2cccc(C(=O)O)n2)CC1`, the cytotoxicity at 10 µM was -2.74%. The figure for `CCN(CC)C(=O)[C@@H]1C[C@@H](N)CN1C(=O)c1cc2c([nH]c1=O)CCC2` is -2.79%; for `Cc1n[nH]c(C)c1C(N)C(=O)NCCc1csc(C(C)C)n1` (stereo unspecified) it is -8.64%; for `Cc1cc(CNCC2(O)CCCN(CCCc3ccccc3)C2=O)n[nH]1` (stereo unspecified) it is -2.4%. Consider `Cn1c(Cn2cccn2)nnc1C1CCN(Cc2ccccc2Cl)CC1`, for which the cytotoxicity at 10 µM is -0.4%. Regarding `COc1cccc(C2CCCN2C(=O)c2cc3c(nc2OC)CCC3)c1` (stereo unspecified), the cytotoxicity at 10 µM is -10.2%. Next, `O=C(c1ccc2c(c1)OCO2)N1C[C@@H](CN2CCCCC2)[C@@H](CO)C1`: -4.06%; `COc1cccc(-c2noc(-c3ccc(N4CC(N)C4)nc3)n2)c1OC`: -4.8%. The figure for `CC(O)CN1CCc2onc(-c3ccccc3F)c2C1` (stereo unspecified) is 0.963%.

With `COc1cc(C2CC(=O)Nc3c2nc2n3CCCC2)cc(OC)c1O` (stereo unspecified), the cytotoxicity at 10 µM is -9.59%. Next, `CCCN1CC2(CCN(C)CC2)CC1C(=O)NCCn1ccc(C)n1` (stereo unspecified): -5.64%; `O=C(O)c1ccnc(-c2ccnc(NCCc3cscn3)n2)c1`: 0.852%; `COc1cc(N2CCC(c3nccn3CCCN(C)C)CC2)nc(N)n1`: -7.41%. Next, `O=C(N[C@H]1CN(c2ccncc2)C[C@@H]1C1CC1)C1CCOCC1`: -11.8%; `Cc1cc(N2CCCN(C(C(=O)O)c3cccc(C)c3F)CC2)ccn1` (stereo unspecified): -2.11%. Next, `CCn1cnnc1C1CCN(C(=O)c2cc(C)n(CC)c2C)CC1`: -6.08%; `O=C(N1CCCC(n2cncn2)C1)C1(c2cccc(F)c2)CCC1` (stereo unspecified): 0.322%. For `CCc1nnsc1C(=O)N1CCCC(n2nc(C)nc2C)C1` (stereo unspecified), the cytotoxicity at 10 µM stood at 4.63%.

`CC(=O)N1CCCN(C(=O)NCCCn2cncn2)CC1`: the cytotoxicity at 10 µM was -10.1%. The figure for `CCOc1ccccc1C(CC(=O)Nc1ccccn1)NC(C)=O` (stereo unspecified) is -3.95%; for `O=C(c1cncc2ccccc12)N1CCC[C@@H]1CO` it is 2.37%; for `NC(=O)Cn1cc(NC(=O)N2CCCC2)cn1` it is -8.67%. Take `Cc1nn(C)c(C)c1C1CCCN1C(=O)c1cc[nH]n1` (stereo unspecified): the cytotoxicity at 10 µM was 1.35%. The figure for `CC(NC(=O)NCCCNS(C)(=O)=O)c1ccncc1` (stereo unspecified) is 1.08%; for `Cc1ncsc1C(=O)NCC1CCC2(CCNCC2)CO1` (stereo unspecified) it is 19.1%; for `CN1CCC(c2n[nH]c3ncccc23)C1` (stereo unspecified) it is -20.1%. The figure for `Cn1cc(N2C(=O)CC[C@@H]3[C@H]2CCN3Cc2ccncc2)cn1` is -8.85%. As for `CN1CCN([C@@H]2CCN(CC3CCOC3)[C@H]2Cc2cnn(C)c2)CC1` (stereo partly specified), the cytotoxicity at 10 µM stood at 5.25%. Next, `Cc1ccc(CN2CC(C(=O)N3CCCC3)C3(CCOCC3)C2)s1` (stereo unspecified): -0.152%. The figure for `Cc1ccc(CN2C[C@@H]3[C@@H](C(=O)N4CCCC4)CCS(=O)(=O)[C@@H]3C2)cc1` is 0.411%; for `C=C1C(C)(C)[C@@H]2CC[C@]1(C(=O)N1CCC(n3cc(CCO)nn3)CC1)C2` it is -4.28%; for `CC(C)CC(=O)NCC1CCC(C(c2ccccn2)N(C)C)CC1` (stereo unspecified) it is 12.2%.
